KCC2 mod = KCC2 (human) Cl- transport modulation | B-score of Tl+ flux slope (higher = more flux/activation; lower = inhibition) at 10 µM | Q9H2X9 | 2.2% of 190,000 active | KCC2 cells, thallium flux FluoZin-2 fluorescence | AID 1456;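 active means thallium flux slope and its plate-corrected score both differing from the plate sample mean at a set confidence after two filtering rounds, in either direction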;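 further: slope of fluorescence scaled to starting intensity during 10 to 20 s after thallium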
KCNQ1 pot = potentiates or activates the human KCNQ1 potassium channel. P51787. CHO-K1 KCNQ1, thallium flux FluxOR fluorescence; hits give high values. B-score at 10 µM. 0.35% of 310,000 active;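 active means fluorescence ratio B-score, a plate-corrected score, at least three library SD, with initial intensity B-score within 5 SD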
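System: CHO-K1 cells stably expressing KCNQ1 / Medium: assay buffer for compound exposure, DMSO matched across wells / Reagent: thallium- and potassium-containing depolarizing buffer / Compound: one concentration, matched DMSO / Incubation: 20 min compound pretreatment at room temperature / Measured by: kinetic FluxOR fluorescence, 10 s baseline plus 110 s post-stimulus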
KCNK3 inh = human KCNK3 channel inhibition, primary screen; B-score at 10 µM; O14649; AID 602410; CHO-KCNK3 thallium flux, FluxOR fluorescence; hits give low values; 0.84% of 340,000 active;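 active means B-score under library mean minus 4 SD, starting fluorescence ratio at most library mean plus 5 SD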;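 further: more negative B-score means stronger inhibition of thallium flux through KCNK3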
hERG protect = compounds protecting human hERG from proarrhythmic drug block; Q12809; CHO-hERG, FluxOR thallium flux, dofetilide IC70 present; activation (rescue from dofetilide block), less the hit threshold, % at 10 µM; 0.51% of 310,000 active;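 active means activation above the mean of controls blocked by dofetilide plus 5 SD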;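 further: thallium influx through hERG after potassium depolarization seen as dye fluorescence rise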
KCNK9 inh = human KCNK9 channel inhibition; Q9NPC2; HEK293 KCNK9, FluxOR thallium flux fluorescence; hits give low values; B-score at 10 µM; 1.2% of 310,000 active; AID 488922;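 active means ratio B-score over 3 SD below the library mean, with starting fluorescence within 5 SD of its mean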;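 further: negative B-score means less thallium flux so channel inhibition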
KCNQ1 block = inhibitors of human KCNQ1 potassium channel; P51787; CHO-K1 KCNQ1, FluxOR thallium flux fluorescence; hits give high values; B-score at 10 µM; 1.3% of 310,000 active; AID 2642;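 active means compounds whose thallium flux B-score, printed positive for inhibition, exceeds three library SD while starting fluorescence stays within three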;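 further: channel opened by potassium depolarization with thallium stimulus after 20 min compound exposure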
KCNK9 inh conf = human KCNK9 inhibitor confirmation; shares compounds with KCNK9 inh; HEK293 KCNK9 cells, FluxOR thallium flux fluorescence; inhibition, % at 10 µM; 43% of 4,900 active;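 active means thallium signal inhibited by more than 5 SD of the compound-free buffer control wells, on both duplicate plates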;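 further: 0% = assay buffer control wells without compound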
Kir21 sel = tests whether KCNK9 modulators also affect mouse Kir2.1; shares compounds with KCNK9 inh; Kir2.1 cells, FluxOR thallium flux fluorescence; inhibition, % at 10 µM; 4% of 4,900 active;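 active means thallium signal drop more than 5 SD beyond the mean of the no-compound control wells, seen in both duplicate plates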;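 further: signal is fluorescence rise after thallium addition divided by baseline fluorescence; plate controls were assay buffer only for no effect and full block by chlorpromazine control for full effect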
Target sequence (P35561 whole entry, looked up): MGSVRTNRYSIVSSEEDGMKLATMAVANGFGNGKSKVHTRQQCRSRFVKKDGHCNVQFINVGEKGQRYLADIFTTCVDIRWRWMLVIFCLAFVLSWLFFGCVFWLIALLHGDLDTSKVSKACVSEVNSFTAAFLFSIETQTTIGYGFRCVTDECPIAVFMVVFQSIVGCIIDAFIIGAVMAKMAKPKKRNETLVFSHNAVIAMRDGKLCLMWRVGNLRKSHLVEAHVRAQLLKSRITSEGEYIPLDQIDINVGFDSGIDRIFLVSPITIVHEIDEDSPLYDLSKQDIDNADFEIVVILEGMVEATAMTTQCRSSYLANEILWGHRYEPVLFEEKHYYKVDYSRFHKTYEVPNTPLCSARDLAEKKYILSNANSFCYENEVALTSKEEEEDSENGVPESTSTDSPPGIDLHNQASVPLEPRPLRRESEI
HEK293 Tl ctr = second check of KCNK9 modulator effects in non-induced HEK293 cells. shares compounds with KCNK9 inh. FluxOR thallium flux. inhibition, % at 10 µM. 40% of 4,900 active. AID 492997;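 active means thallium signal drop beyond 5 SD of the untreated control mean, on both duplicate plates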;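 further: plate controls were buffer only IC0 wells for no effect and SID17386958 at its maximal inhibitory level for full effect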
KCNK3 confirm = human KCNK3 channel inhibition, confirmation assay; CHO-KCNK3 thallium flux, FluxOR fluorescence; 0% buffer, 100% carvedilol maximal block; ratio percent of control, % at 10 µM; shares compounds with KCNK3 inh; AID 651638; 99% of 2,400 active;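 active means ratio percent of control, averaged over triplicates, above buffer control mean plus 5 SD, cut at about 64% in these data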;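 further: ratio is the fluorescence rise from min to max over baseline after thallium stimulus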
KCNK3 uninduced = counter-screen for KCNK3 inhibitors: effect in non-induced cells; shares compounds with KCNK3 inh; non-induced KCNK3 parental cells, FluxOR thallium flux; hits give low values; thallium flux ratio (lower = more inhibition) at 10 µM; 40% of 2,400 active;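 active means thallium flux ratio, averaged over three wells, more than 5 SD below the buffer control mean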;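 further: host cells are CHO cells without KCNK3 induction; ratio is peak minus trough fluorescence over baseline then normalized to buffer controls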
* hit, by the source's call. Compounds with a hit are over-represented: about 4.1% of the library has one in this group of screens.

CCOc1ccc(C(C)(C)C)cc1S(=O)(=O)n1nc(C)cc1C was read as KCC2 mod -1.33, KCNQ1 pot inactive, KCNK3 inh -8.83*, hERG protect -2.5, KCNK9 inh -9.59*, KCNQ1 block 6*, KCNK9 inh conf 53.5%*, Kir21 sel inactive, HEK293 Tl ctr 37.5%*, KCNK3 confirm 113.3* and KCNK3 uninduced inactive.
`Cc1cc(C)cc(NC(=S)NCc2ccc3[nH]c4c(c3c2)CCCC4)c1` gave KCC2 mod -0.374, KCNQ1 pot inactive, KCNK3 inh inactive, hERG protect -15.7, KCNK9 inh inactive, KCNQ1 block inactive, KCNK9 inh conf inactive, Kir21 sel inactive and HEK293 Tl ctr inactive.
Screening O=C(Nc1cccc(Cl)c1)c1cccc(Oc2ccc([N+](=O)[O-])cc2Cl)c1 returned KCC2 mod 0.176, KCNQ1 pot inactive, KCNK3 inh inactive, hERG protect -13.7, KCNK9 inh inactive, KCNQ1 block inactive, KCNK9 inh conf inactive, Kir21 sel inactive and HEK293 Tl ctr inactive.
`COc1cc2c(cc1OC)C(c1cccc([N+](=O)[O-])c1)N(C(=O)c1ccc(F)cc1)CC2` (stereo not drawn) gave KCNQ1 pot inactive, KCNK3 inh -10.9*, hERG protect -12.4, KCNK9 inh -17.1*, KCNQ1 block 11*, KCNK9 inh conf 74.0%*, Kir21 sel inactive, HEK293 Tl ctr 37.5%*, KCNK3 confirm 96.0* and KCNK3 uninduced 0.155*.
Screening CCOC(=O)c1nn(-c2cccc(OC)c2)c(-c2ccccc2)c1C(=O)c1ccccc1 returned KCC2 mod -0.906, KCNQ1 pot inactive, KCNK3 inh -9.26*, hERG protect -7.0, KCNK9 inh -10.1*, KCNQ1 block inactive, KCNK9 inh conf 50.5%*, Kir21 sel inactive, HEK293 Tl ctr inactive, KCNK3 confirm 113.0* and KCNK3 uninduced 0.138*.
For CC1(C)Oc2ccc3ccc(=O)oc3c2/C(=C/Nc2ccccc2)C1=O the results were KCNQ1 pot inactive, KCNK3 inh -10.5*, hERG protect -11.1, KCNK9 inh -11.8*, KCNQ1 block inactive, KCNK9 inh conf 55.5%*, Kir21 sel inactive, HEK293 Tl ctr inactive, KCNK3 confirm 109.7* and KCNK3 uninduced inactive.
For Cc1nc(NCCc2ccccc2)c2oc3ccccc3c2n1 the results were KCC2 mod -1.95, KCNQ1 pot inactive, KCNK3 inh -10.4*, hERG protect -29.9, KCNK9 inh -12.7*, KCNQ1 block inactive, KCNK9 inh conf 55.5%*, Kir21 sel inactive, HEK293 Tl ctr inactive, KCNK3 confirm 131.0* and KCNK3 uninduced 0.122*.
For CSc1ccc(Cl)c(C(=O)NCCOc2cc(C(C)C)ccc2C)c1 the results were KCC2 mod -0.216, KCNQ1 pot inactive, KCNK3 inh -10.4*, hERG protect -10.2, KCNK9 inh -20.5*, KCNQ1 block inactive, KCNK9 inh conf 71.5%*, Kir21 sel inactive, HEK293 Tl ctr 37.5%*, KCNK3 confirm 128.3* and KCNK3 uninduced 0.129*.
Screening c1ccc(N2CCN(c3ncnc4scc(-c5cccs5)c34)CC2)cc1 returned KCC2 mod -0.264, KCNQ1 pot inactive, KCNK3 inh -8.88*, hERG protect -9.9, KCNK9 inh -13.3*, KCNQ1 block inactive, KCNK9 inh conf 42.5%*, Kir21 sel inactive, HEK293 Tl ctr 35.5%*, KCNK3 confirm 148.3* and KCNK3 uninduced 0.111*.
For Cc1cc(C(=O)N2CCC(C)CC2)on1 the results were KCC2 mod 0.294, KCNQ1 pot inactive, KCNK3 inh inactive, hERG protect -15.3, KCNK9 inh inactive and KCNQ1 block inactive.
Cc1ccc(NS(=O)(=O)c2coc(C(N)=O)c2)cc1F was read as KCNQ1 pot inactive, KCNK3 inh inactive, hERG protect -5.9, KCNK9 inh inactive and KCNQ1 block inactive.
CCOc1ccc(NC(=O)Nc2ccccc2SC)cc1 was read as KCC2 mod -1.52, KCNQ1 pot inactive, KCNK3 inh inactive, hERG protect -3.5, KCNK9 inh inactive and KCNQ1 block inactive.
Screening Cc1ccc(N(C)S(=O)(=O)c2ccc(C)cc2)cc1 returned KCNQ1 pot inactive, KCNK3 inh inactive, hERG protect -7.5, KCNK9 inh inactive and KCNQ1 block inactive.
Screening CCN1C(=O)[C@H]2[C@H]3CN=C(SCc4ccc(C)cc4)N3[C@@](Cc3ccccc3)(C(=O)OC)[C@H]2C1=O returned KCNK3 inh inactive.
O=C(NC1CCS(=O)(=O)C1)c1cccc(Cl)c1 (stereo not drawn) was read as KCNQ1 pot inactive, KCNK3 inh inactive, hERG protect -7.2, KCNK9 inh inactive and KCNQ1 block inactive.
Screening COc1cc(/C=C2\C(=O)ON=C2c2ccccc2)cc(Cl)c1O returned KCC2 mod -5.3*, KCNQ1 pot inactive, KCNK3 inh -8.87*, hERG protect -42.6, KCNK9 inh inactive, KCNQ1 block inactive, KCNK3 confirm 115.3* and KCNK3 uninduced 0.143*.
Screening CCOc1ccccc1NC(=O)c1cccc2c1C(=O)N(C1CCCCC1)C2 returned KCNQ1 pot inactive, KCNK3 inh -10.8*, hERG protect -8.8, KCNK9 inh -9.08*, KCNQ1 block inactive, KCNK9 inh conf 37.5%*, Kir21 sel inactive, HEK293 Tl ctr 33.0%*, KCNK3 confirm 99.7* and KCNK3 uninduced inactive.
`Cn1nc(-c2ccccc2)c(C#N)c1Sc1cccc(Cl)c1` gave KCC2 mod 1.17, KCNQ1 pot inactive, KCNK3 inh -9.11*, hERG protect -9.6, KCNK9 inh -10.7*, KCNQ1 block inactive, KCNK9 inh conf 55.0%*, Kir21 sel inactive, HEK293 Tl ctr 52.0%*, KCNK3 confirm 112.7* and KCNK3 uninduced 0.15*.
`Cc1ccc(CCC(=O)Nc2cc(Cl)ccc2Cl)o1` gave KCNQ1 pot inactive, KCNK3 inh inactive, hERG protect -3.7, KCNK9 inh inactive and KCNQ1 block inactive.
